Assay results as given in ChEMBL document CHEMBL3112419, “Hydroxy fatty acids for the delivery of dideoxynucleosides as anti-HIV agents” (Bioorg Med Chem Lett, 2014).

What was measured:
[1] = test system: Human immunodeficiency virus 2; assay: Antiviral activity against HIV-2 ROD infected in thymidine kinase-deficient human CEM cells; type: functional, organism-based; conditions: Human immunodeficiency virus 2, ISOLATE ROD, CCRF-CEM
Method in brief: (§1)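 HIV-2 strain ROD was tested in wild-type CEM (CEM/0) cells and in thymidine kinase-deficient CEM (CEM/TK⁻) cells. Conjugates were tested as diastereomeric mixtures, and parent nucleosides were included as references.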

[2] = Cytotoxicity against human CEM/0 cells; type: cell-based, CCRF-CEM
[3] = test system: Human immunodeficiency virus 2; assay: Antiviral activity against HIV-2 ROD infected in human CEM/0 cells; type: functional, organism-based; conditions: Human immunodeficiency virus 2, ISOLATE ROD, CCRF-CEM; method in brief: as §1
[4] = Cytotoxicity against human MT4 cells; type: cell-based
Method in brief: (§2)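 MT-4 cell cultures infected with wild-type HIV-1 or HIV-2, with cytotoxicity assessed in parallel in the same cells. Lipid-nucleotide conjugates were purified as Na⁺ salts and tested as diastereomeric mixtures. Parent dideoxynucleosides were run alongside as references.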

[5] = test system: Human immunodeficiency virus 2; assay: Antiviral activity against HIV-2 ROD infected in human MT4 cells; type: functional, organism-based; conditions: Human immunodeficiency virus 2, ISOLATE ROD; method in brief: as §2
[6] = test system: Human immunodeficiency virus 1; assay: Antiviral activity against HIV-1 3B infected in human MT4 cells; type: functional, organism-based; conditions: Human immunodeficiency virus 1, 3B; method in brief: as §2

| IC50 [1] | IC50 [3] | IC50 [5] | IC50 [6] | Structure (SMILES) | CC50 [2] | CC50 [4] |
| --- | --- | --- | --- | --- | --- | --- |
| ≥ 81.9 µM | ≥ 36.6 µM | > 278 µM | > 278 µM | Nc1ncnc2c1ncn2[C@H]1C=C[C@@H](CO)O1 | 360 µM | 278 µM |
| > 39.6 µM | > 39.6 µM | 0.4 µM | 0.4 µM | CCCCCCCCCCCCCCCCC(OP(=O)(O)OC[C@@H]1C=C[C@H](n2cc(C)c(=O)[nH]c2=O)O1)C(=O)O (some centres not stated) | 92.6 µM | 64.7 µM |
| > 39.6 µM | > 198 µM | 16.2 µM | 10.9 µM | CCCCCCCCCCCCCCCC(CC(=O)O)OP(=O)(O)OC[C@@H]1C=C[C@H](n2cc(C)c(=O)[nH]c2=O)O1 (some centres not stated) | > 198 µM | > 198 µM |
| > 39.1 µM | 25.3 µM | 0.11 µM | 0.19 µM | CCCCCCCCCCCCCCCCC(OP(=O)(O)OC[C@@H]1C=C[C@H](n2cnc3c(N)ncnc32)O1)C(=O)O (some centres not stated) | 81.3 µM | 97.8 µM |
| > 40.5 µM | 7.5 µM | 5.7 µM | 9.7 µM | CCCCCCCCCCCCCCCCC(OP(=O)(O)OC[C@@H]1CC[C@H](n2ccc(N)nc2=O)O1)C(=O)O (some centres not stated) | 91.1 µM | 94.1 µM |
| ≥ 120 µM | 8.8 µM | 0.4 µM | 0.26 µM | Cc1cn([C@H]2C=C[C@@H](CO)O2)c(=O)[nH]c1=O [STAVUDINE] | > 268 µM | 327 µM |
| 1.9 µM | 0.5 µM | 1.9 µM | 1 µM | Nc1ccn([C@H]2CC[C@@H](CO)O2)c(=O)n1 [ZALCITABINE] | 179 µM | 325 µM |
| > 14.9 µM | 0.04 µM | 0.007 µM |  | Cc1cn([C@H]2C[C@H](N=[N+]=[N-])[C@@H](CO)O2)c(=O)[nH]c1=O [ZIDOVUDINE] | > 468 µM | > 93.5 µM |
